STAT3 blocker: inhibitors of IL-6 induced STAT3 signaling; U3A cells, IL-6 STAT3-luciferase reporter, luminescence; host cell line lacks STAT1; inhibition, % at 5.5 µM; AID 862; 190,000 tested, 0.89% active;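 active means inhibition above the mean inhibition across all screened compounds plus 3 SD, cut at about 44% in these data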;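 further: 0% = DMSO only wells and 100% = 100 µM nifuroxazide control wells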
HSP90 refold inh: inhibitors of HSP90 luciferase refolding in rabbit reticulocyte lysate; luciferase refolding luminescence, 3 h; inhibition, % at 5.6 µM; 290,000 tested, 0.91% active;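 active means inhibition above the screen-wide mean plus 3 SD, computed separately per campaign, cut at about 16% in these data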;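 further: 0% = DMSO wells and 100% = 60 µM geldanamycin wells; inhibitors lower the luminescence because luciferase stays unfolded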
STAT3 activator: increases IL-6 driven STAT3 reporter signal; U3A cells, IL-6 STAT3-luciferase reporter, luminescence; 100% = signal with IL-6 EC80 alone; activation (% of control), % at 5.6 µM; 190,000 tested, 0.91% active; AID 871;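 active means activation above the screen-wide mean of compound activation plus 3 SD, cut at about 130% in these data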;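 further: 0% = background luminescence of wells with medium and substrate only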
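Material: human STAT1-deficient U3A cells with stable STAT3-luciferase reporter / Probe or stimulus: IL-6 stimulus at 33 ng/mL final / Schedule: 1 h compound pre-exposure, 6 h IL-6 stimulation, 37 °C / Technique: luminescence / Read-out basis: percent of IL-6-only median luminescence / Control set: IL-6-only high control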
C8 TRAIL sens: sensitizes caspase-8 expressing cells to TRAIL; NB7+C8 cells + TRAIL, ATPlite viability luminescence; inhibition (viability loss, TRAIL sensitization), % at 10 µM; 360,000 tested, 1% active; AID 624354;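 active means compounds causing at least 50% loss of cell viability in the single-dose screen, relative to plate controls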
PPC-1+TRAIL kill: PPC-1 cancer cell killing with TRAIL present; PPC-1 cells + TRAIL, ATPLite viability luminescence; cell killing (% activity), % at 4 µM or 5 µM; 220,000 tested, 0.41% active; AID 1443;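 active means cell killing above 50% in the first pass at 4 µM, then a duplicate retest at 5 µM averaging 50% or more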;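 further: plate controls were cells with TRAIL plus DMSO for no effect and medium-only wells lacking cells for full effect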
STAT1 inh: STAT1 signaling inhibition; NIH 3T3 STAT1-luciferase reporter, IFN-gamma, luminescence; inhibition, % at 5.5 µM; 200,000 tested, 0.35% active;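 active means inhibition above a set limit, the mean inhibition across all tested compounds plus 3 SD, cut at about 34% in these data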;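 further: 0% = IFN-gamma with DMSO and 100% = IFN-gamma with 300 µM nifuroxazide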
PPC-1 tox: kills PPC-1 cells; shares compounds with PPC-1+TRAIL kill; PPC-1 viability, ATPlite luminescence, overnight; cytotoxicity, % at 5 µM; 1,200 tested, 50% active;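 active means reconfirmed compounds whose average cytotoxicity reaches 50% or more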;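 further: 0% = DMSO-treated cells and 100% = wells holding medium but no cells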
The depositor's hits bear a star; . = no result shown. Compounds with a hit are over-represented: about 2.3% of the library has one in this group of screens.

SMILES	STAT3 blocker	HSP90 refold inh	STAT3 activator	C8 TRAIL sens	PPC-1+TRAIL kill	STAT1 inh	PPC-1 tox
COc1ccc(C(=O)Nc2cc(C)on2)c(OC)c1	.	2	.	23	.	.	.
O=C(Nc1nc2ccccc2n1CCN1CCCC1)C1CCCCC1	11	3	94	14	10	3	.
Cc1ccc(S(=O)(=O)N(C(=O)c2ccncc2)c2ccc(OC(=O)c3ccncc3)c3ccccc23)cc1	-25	2	121	-9	-11	2	.
CC(=O)CC(=O)NC1CCc2ccccc21 (centres undefined)	.	.	.	-3	.	.	.
Cc1ccc(NC(=O)c2ccc(OC(=O)c3ccco3)cc2)cc1	-20	-2	117	34	30	-37	35
Cc1ccc(/C=N/NC(=O)c2ccc3c(c2)OCCO3)s1	.	11	.	30	37	.	43
COc1cc(/C=N/N2C(=O)c3ccccc3C2=O)ccc1O	3	4	100	1	8	8	.
COc1nc(Nc2nc3ccccc3c(=O)[nH]2)nc2ccc(C)cc12	.	4	.	21	51*	.	51*
O=[N+]([O-])c1ccc(Cl)c(S(=O)(=O)Nc2cccc(S(=O)(=O)NC3=NCCC3)c2)c1	.	.	.	-28	.	.	.
Cc1ccsc1/C=N/NC(=O)c1ccc2c(c1)OCCO2	.	12	.	76*	54*	.	63*
CC(=O)Nc1ccc(S(=O)(=O)N2CCN=C2SCc2ccc(F)cc2)cc1	.	-3	.	0	.	.	.
COc1ccc(-c2nn(-c3ccccc3)cc2CNC[C@H]2O[C@@H](n3ccc(=O)[nH]c3=O)[C@H](O)[C@@H]2O)cc1	.	.	.	-5	.	.	.
Cc1ccc(NC2=C/C(=N\S(=O)(=O)c3cccs3)c3ccccc3C2=O)c(C)c1	-7	26*	109	96*	52*	33	54*
Cc1cc(Br)c2c(c1)/C(=C/C(=O)c1cccs1)C(=O)N2	12	1	94	18	4	6	.
CC(=O)C1=C(c2ccccc2)NC(=S)NC1c1cc(Cl)c(OC(C)C)c(Cl)c1 (centres undefined)	26	6	77	-3	9	22	.
Cc1cccc(C(=O)n2c(=S)nc3ccccn32)c1	-3	1	109	74*	70*	-100	70*
c1ccc2sc(-c3ccncc3)nc2c1	.	2	.	-2	8	.	.
Nc1ccc2c(c1)C(=O)c1ccccc1-2	.	.	.	-19	.	.	.
Nc1nn(-c2cccc(F)n2)cc1-c1ccccc1	42	7	66	33	25	-16	.
COc1ccc(N=Nc2nc3ccc(Br)cc3n2C)cc1	38	2	75	80*	76*	-25	72*
CCCCC(=O)Nc1ccccc1Oc1ccccc1	7	7	97	-3	-6	-2	-14
COc1ccc(OC)c(-c2nn(-c3ccccc3)cc2C(=O)NCC2CCCO2)c1 (centres undefined)	.	-6	.	-10	.	.	.
Cn1nnc(NC(=O)c2ccc(C(C)(C)C)cc2)n1	12	7	93	55*	54*	-3	53*
CCOc1cccc(NC(=O)CSc2sc3c(O)cc(=O)[nH]c3c2C#N)c1	.	7	.	3	.	.	.
COC(=O)c1cccc(NC(=O)Nc2ccc(Cl)c(Cl)c2)c1	28	-7	86	7	10	-9	.
SMILES	STAT3 blocker	HSP90 refold inh	STAT3 activator	C8 TRAIL sens	PPC-1+TRAIL kill	STAT1 inh	PPC-1 tox
Cc1cc(C)c(C#N)c(SCc2nc3ccccc3c(=O)[nH]2)n1	26	4	82	77*	80*	-14	79*
CCCNC(=O)c1oc2ccc3c(c2c1C)C=CC(C)(C)O3	.	-5	.	3	.	.	.
Cc1[nH]c2ccccc2c1C(c1ccccn1)N1CCCC1 (centres undefined)	5	4	99	3	18	-6	.
O=C(COC(=O)c1cc(S(=O)(=O)N2CCOCC2)c(Cl)cc1Cl)NC1CC1	.	.	.	-2	.	.	.
CCOC(=O)CNC(=O)CSc1ccc(-c2nc3ccccc3[nH]2)cn1	.	-3	.	-7	.	.	.
Cc1ccc(N=C/C(C(=O)C(F)(F)F)=C(\O)c2cccs2)cc1	84*	0	27	61*	29	54*	36
O=C(COc1ccccc1Cl)OCC(=O)N1CCN(S(=O)(=O)c2ccccc2)CC1	-3	-4	105	-16	10	6	8
CC(C)c1ccc(/C=C/C(=O)O)cc1	.	9	.	5	13	.	.
CC1CC(C)CN(c2ncnc3c2cnn3Cc2ccc(Cl)cc2)C1 (centres undefined)	7	8	96	6	3	3	.
Cc1ccc(-c2cc(C(=O)N3CCN(c4ccc(F)cc4)CC3)c3ccccc3n2)o1	-8	1	112	11	33	4	30
COc1ccc(/C=N/OCc2nc3c4c(ncn3n2)Oc2ccc3ccccc3c2C4c2ccccc2)cc1 (centres undefined)	3	-1	102	6	12	-7	.
CN1CCc2c(sc(NC(=O)c3ccc4ccccc4c3)c2C(N)=O)C1	.	6	.	34	.	.	.
Oc1c(CN2CCOCC2)cc(CN2CCOCC2)cc1CN1CCOCC1	.	.	.	-12	.	.	.
CCOc1ccc(C(=O)Nc2nnc(NC(=S)Nc3ccccc3)s2)cc1	-3	-2	106	55*	13	-14	8
O=C(c1ccccc1)n1c(=S)nc2ccccn21	.	.	.	84*	72*	.	74*
CCOC(=O)c1c(NC(=O)c2noc(C)c2[N+](=O)[O-])sc(C(C)=O)c1C	16	0	95	-2	5	10	-2
Cc1ccc(-c2cc3nc(C)cc(NCc4ccco4)n3n2)cc1	-1	4	105	63*	14	-56	20
COc1ccc(NC(=O)c2cc(C(C)C)on2)c(OC)c1	-32	-3	131	-12	7	-43	.
CCn1c(=N)c(C(=O)OC)cc2c(=O)n3ccccc3nc21	.	.	.	.	18	.	.
CCOC(=O)c1cnc2cc(Cl)c(OC)cc2c1NCC1CCCO1 (centres undefined)	7	1	97	18	3	6	.
Cc1ccc(C(=O)O/N=C/c2c(N3CCOCC3)n(C)c3ccccc23)cc1	3	1	102	-3	40	-4	19
CN(C(=O)c1ccc2c(c1)OCO2)C1(C(=O)NC2CCCC2)CCCCC1	10	3	97	-6	6	-2	2
CC(C)c1ccccc1NC(=O)Nc1nc(C(N)Cc2ccc(C(F)(F)F)cc2)cs1 (centres undefined)	.	.	.	34	.	.	.
COc1ccc(-c2noc(-c3cc(Cl)ccc3Cl)n2)cc1OC	6	-3	98	.	16	-9	.
Cc1cnn(C(=S)NCc2ccco2)c1	5	2	99	1	16	2	.
Cc1ccc(C(=O)N/N=C/c2ccc([N+](=O)[O-])s2)cc1	76*	4	36	23	38	80*	36
COc1ccccc1N1CCN(C(CNS(=O)(=O)c2cccs2)c2cccnc2)CC1 (centres undefined)	7	4	98	1	3	1	.
O=C(/C=C\Nc1ccc2c(c1)OCO2)c1ccc2c(c1)OCO2	60*	3	51	83*	85*	51*	84*
